Measurements reported in ChEMBL document CHEMBL5058577, “EUbOPEN Chemogenomics Library 2 (Multiplex)” (2022).

Tested on: HEK-293T
Test: Multiplex assay against HEK293T
Assay type: toxicity, cell-based
Details: human
Outline: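 Four dyes were applied at seeding to live cells: Hoechst33342, BioTracker Green Microtubule Cytoskeleton Dye, MitoTracker Red and Annexin V Alexa Fluor 680. Imaging after compound addition used a CQ1 microscope at 37°C and 5% CO2. CellPathfinder machine-learning gating then sorted cells into Hoechst high-intensity objects or normal cells, normal cells into healthy, pyknosed or fragmented nuclei, and pyknosed cells into mitotic or apoptotic, with tubulin, mitochondrial-mass and membrane-permeability phenotypes given as per cents of healthy-nucleus cells.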

[1] = 12 h, 1 µM, compound concentration 1 uM, replicate 1
[2] = 12 h, 1 µM, compound concentration 1 uM, replicate 2
[3] = 12 h, 10 µM, compound concentration 10 uM, replicate 1
[4] = 12 h, 10 µM, compound concentration 10 uM, replicate 2
[5] = 24 h, 1 µM, compound concentration 1 uM, replicate 1
[6] = 24 h, 1 µM, compound concentration 1 uM, replicate 2
[7] = 24 h, 10 µM, compound concentration 10 uM, replicate 1
[8] = 24 h, 10 µM, compound concentration 10 uM, replicate 2
[9] = 48 h, 1 µM, compound concentration 1 uM, replicate 1
[10] = 48 h, 1 µM, compound concentration 1 uM, replicate 2
[11] = 48 h, 10 µM, compound concentration 10 uM, replicate 1
[12] = 48 h, 10 µM, compound concentration 10 uM, replicate 2

SMILES: CC[C@@H](C)Nc1nc(C)nc2c(-c3ccc(OC)nc3C)c(C)nn12 [PEXACERFONT]
- Population Apoptotic (%) [1]: 33%
- Population Fragmented Nuclei (%) [1]: 7%
- Population Healthy Nuclei (%) [1]: 79%
- Population Hoechst High Intensity Objects (%) [1]: 6%
- Population Membrane Permeable-Phenotype (%) [1]: 0%
- Population Mitochondria Different-Phenotype (%) [1]: 45%
- Population Mitotic Cells (%) [1]: 66%
- Population Normal (%) [1]: 93%
- Population Pyknosed Nuclei (%) [1]: 13%
- Population Tubulin-Different-Phenotype (%) [1]: 34%
- Total Cell Count [1]: 399
- Population Apoptotic (%) [2]: 47%
- Population Fragmented Nuclei (%) [2]: 5%
- Population Healthy Nuclei (%) [2]: 82%
- Population Hoechst High Intensity Objects (%) [2]: 8%
- Population Mitochondria Different-Phenotype (%) [2]: 61%
- Population Mitotic Cells (%) [2]: 52%
- Population Normal (%) [2]: 91%
- Population Pyknosed Nuclei (%) [2]: 11%
- Population Tubulin-Different-Phenotype (%) [2]: 31%
- Total Cell Count [2]: 314
- Population Apoptotic (%) [3]: 38%
- Population Fragmented Nuclei (%) [3]: 6%
- Population Healthy Nuclei (%) [3]: 75%
- Population Hoechst High Intensity Objects (%) [3]: 8%
- Population Membrane Permeable-Phenotype (%) [3]: 0%
- Population Mitochondria Different-Phenotype (%) [3]: 59%
- Population Mitotic Cells (%) [3]: 61%
- Population Normal (%) [3]: 91%
- Population Pyknosed Nuclei (%) [3]: 17%
- Population Tubulin-Different-Phenotype (%) [3]: 54%
- Total Cell Count [3]: 451
- Population Apoptotic (%) [4]: 41%
- Population Fragmented Nuclei (%) [4]: 9%
- Population Healthy Nuclei (%) [4]: 74%
- Population Hoechst High Intensity Objects (%) [4]: 11%
- Population Membrane Permeable-Phenotype (%) [4]: 1%
- Population Mitochondria Different-Phenotype (%) [4]: 75%
- Population Mitotic Cells (%) [4]: 58%
- Population Normal (%) [4]: 88%
- Population Pyknosed Nuclei (%) [4]: 16%
- Population Tubulin-Different-Phenotype (%) [4]: 55%
- Total Cell Count [4]: 321
- Population Apoptotic (%) [5]: 24%
- Population Fragmented Nuclei (%) [5]: 8%
- Population Healthy Nuclei (%) [5]: 79%
- Population Hoechst High Intensity Objects (%) [5]: 3%
- Population Membrane Permeable-Phenotype (%) [5]: 0%
- Population Mitochondria Different-Phenotype (%) [5]: 26%
- Population Mitotic Cells (%) [5]: 75%
- Population Normal (%) [5]: 96%
- Population Pyknosed Nuclei (%) [5]: 11%
- Population Tubulin-Different-Phenotype (%) [5]: 21%
- Total Cell Count [5]: 508
- Population Apoptotic (%) [6]: 45%
- Population Fragmented Nuclei (%) [6]: 13%
- Population Healthy Nuclei (%) [6]: 76%
- Population Hoechst High Intensity Objects (%) [6]: 7%
- Population Mitochondria Different-Phenotype (%) [6]: 34%
- Population Mitotic Cells (%) [6]: 54%
- Population Normal (%) [6]: 92%
- Population Pyknosed Nuclei (%) [6]: 9%
- Population Tubulin-Different-Phenotype (%) [6]: 15%
- Total Cell Count [6]: 387
- Population Apoptotic (%) [7]: 37%
- Population Fragmented Nuclei (%) [7]: 6%
- Population Healthy Nuclei (%) [7]: 79%
- Population Hoechst High Intensity Objects (%) [7]: 7%
- Population Membrane Permeable-Phenotype (%) [7]: 1%
- Population Mitochondria Different-Phenotype (%) [7]: 46%
- Population Mitotic Cells (%) [7]: 62%
- Population Normal (%) [7]: 92%
- Population Pyknosed Nuclei (%) [7]: 14%
- Population Tubulin-Different-Phenotype (%) [7]: 52%
- Total Cell Count [7]: 612
- Population Apoptotic (%) [8]: 33%
- Population Fragmented Nuclei (%) [8]: 7%
- Population Healthy Nuclei (%) [8]: 78%
- Population Hoechst High Intensity Objects (%) [8]: 13%
- Population Membrane Permeable-Phenotype (%) [8]: 0%
- Population Mitochondria Different-Phenotype (%) [8]: 70%
- Population Mitotic Cells (%) [8]: 66%
- Population Normal (%) [8]: 86%
- Population Tubulin-Different-Phenotype (%) [8]: 48%
- Total Cell Count [8]: 371
- Population Apoptotic (%) [9]: 26%
- Population Fragmented Nuclei (%) [9]: 12%
- Population Healthy Nuclei (%) [9]: 80%
- Population Hoechst High Intensity Objects (%) [9]: 2%
- Population Membrane Permeable-Phenotype (%) [9]: 0%
- Population Mitochondria Different-Phenotype (%) [9]: 22%
- Population Mitotic Cells (%) [9]: 73%
- Population Normal (%) [9]: 97%
- Population Pyknosed Nuclei (%) [9]: 7%
- Population Tubulin-Different-Phenotype (%) [9]: 20%
- Total Cell Count [9]: 816
- Population Apoptotic (%) [10]: 41%
- Population Fragmented Nuclei (%) [10]: 10%
- Population Membrane Permeable-Phenotype (%) [10]: 1%
- Population Mitochondria Different-Phenotype (%) [10]: 27%
- Population Mitotic Cells (%) [10]: 58%
- Population Pyknosed Nuclei (%) [10]: 9%
- Population Tubulin-Different-Phenotype (%) [10]: 19%
- Total Cell Count [10]: 520
- Population Apoptotic (%) [11]: 40%
- Population Fragmented Nuclei (%) [11]: 13%
- Population Healthy Nuclei (%) [11]: 77%
- Population Hoechst High Intensity Objects (%) [11]: 7%
- Population Membrane Permeable-Phenotype (%) [11]: 1%
- Population Mitochondria Different-Phenotype (%) [11]: 45%
- Population Mitotic Cells (%) [11]: 59%
- Population Normal (%) [11]: 92%
- Population Pyknosed Nuclei (%) [11]: 9%
- Population Tubulin-Different-Phenotype (%) [11]: 38%
- Total Cell Count [11]: 692
- Population Fragmented Nuclei (%) [12]: 10%
- Population Healthy Nuclei (%) [12]: 72%
- Population Hoechst High Intensity Objects (%) [12]: 18%
- Population Membrane Permeable-Phenotype (%) [12]: 0%
- Population Mitochondria Different-Phenotype (%) [12]: 53%
- Population Mitotic Cells (%) [12]: 60%
- Population Normal (%) [12]: 81%
- Population Pyknosed Nuclei (%) [12]: 17%
- Population Tubulin-Different-Phenotype (%) [12]: 36%
- Total Cell Count [12]: 390
